Assay results: ChEMBL document CHEMBL1140812, “Synthesis of genistein derivatives and determination of their protective effects against vascular endothelial cell damages caused by hydrogen peroxide” (Bioorg Med Chem Lett, 2008)
The source made the active and inactive calls. The rule behind the calls is not given here.

Tests used:
[1] = tested on: HUVE12; assay: Reversal of hydrogen peroxide-induced LDH activity in human HUVE12 cells; type: functional, cell-based
Outline: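 HUVE-12 cells pretreated 30 min with compound (0.1–10.0 µM) or 0.02% DMSO vehicle, then 1 mM H2O2 for 24 h at 37 °C. Medium sampled before harvest; LDH activity measured by colorimetric kit as a marker of cell injury. Average of three experiments.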

[2] = tested on: HUVE12; assay: Protection against hydrogen peroxide-induced apoptosis in human HUVE12 cells; type: functional, cell-based
Outline: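 HUVE-12 cells in DMEM with 10% newborn calf serum at 37 °C, 5% CO2. Pretreated 30 min with compound (0.1, 1.0, 10.0 µM; also 0.1–10.0 µM series) or 0.02% DMSO vehicle, then 1 mM H2O2 for 24 h. Trypsinized, fixed in 70% ice-cold ethanol, stained with PI/RNase A 15 min at 37 °C; apoptosis by flow cytometry. Three independent experiments.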

SMILES	Activity [1]	Activity [2]
O=c1c(-c2ccc(OC(F)F)cc2)coc2cc(OC(F)F)cc(O)c12	Active	–
O=c1c(-c2ccc(O)cc2)coc2cc(O)cc(O)c12	Active	–
CCCCCCCCCOc1ccc(-c2coc3cc(OC(F)F)cc(OCCCCCCCCC)c3c2=O)cc1	Active	–
CC(C)C/C=C/Oc1ccc(-c2coc3cc(OC(F)F)cc(O/C=C/CC(C)C)c3c2=O)cc1	Active	–
CCCOc1ccc(-c2coc3cc(OC(F)F)cc(OCCC)c3c2=O)cc1	Active	–
COc1ccc(-c2coc3cc(OC(F)F)cc(OC)c3c2=O)cc1	Active	Active
CCOc1ccc(-c2coc3cc(OC(F)F)cc(OCC)c3c2=O)cc1	Active	–
CCCCCCCCOc1ccc(-c2coc3cc(OC(F)F)cc(OCCCCCCCC)c3c2=O)cc1	Active	–
O=c1c(-c2ccc(OCc3ccccc3)cc2)coc2cc(OC(F)F)cc(OCc3ccccc3)c12	Active	–
O=c1c(-c2ccc(O)cc2)coc2cc(OC(F)F)cc(O)c12	Active	–
CCCCCCCOc1ccc(-c2coc3cc(OC(F)F)cc(OCCCCCCC)c3c2=O)cc1	Active	–
